Activity calls are given as the source filed them. The calls are words filed in the database; no cut-off is given here.

Data set [1] concerns the target T1, Transient receptor potential cation channel subfamily A member 1 (Homo sapiens, UniProt O75762). Kind of data set: Antagonist activity at human TRPA1 expressed in HEK293 cells assessed as increase in calcium influx at 100 uM incubated for 10 mins prior to CA addition by Fluo-4-AM dye based fluorescence assay relative to CA. The format is cell-based. Also noted: scale not given: the % may be the effect or the level left. Summed up: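 hTRPA1-HEK293 cells loaded with Fluo-4AM (2 µM). Compound pre-incubated 10 min, then cinnamaldehyde standard agonist added. FlexStation read, ex 485/em 538 nm. ΔRFU normalized to the CA response set at 100 % after DMSO vehicle subtraction. N = 3. logIC50 taken from dose-response fits.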

For data set [2], the target named is T2, Transient receptor potential cation channel subfamily M member 8 (Homo sapiens, UniProt Q7Z2W7). In words: Agonist activity at human TRPM8 expressed in HEK293 cells assessed as increase in calcium influx at 30 uM by Fluo-4-AM dye based fluorescence assay relative to calcimycin. In kind it is cell-based. Summed up: (§1)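 Stably transfected hTRPA1- or hTRPM8-HEK293 cells on poly-D-lysine plates for 48 h, loaded with Fluo-4AM (2 µM, 45 min, dark, room temperature), in isotonic HEPES buffer pH 7.4. FlexStation 240 s run: 20 s baseline, compound added, calcimycin added at 180 s. ΔRFU expressed as % calcimycin, DMSO-subtracted. Screening N = 3. Dose-response curves fitted for logEC50 (N = 3 in duplicate or triplicate).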
Target sequence in this assay (Q7Z2W7 whole entry, looked up): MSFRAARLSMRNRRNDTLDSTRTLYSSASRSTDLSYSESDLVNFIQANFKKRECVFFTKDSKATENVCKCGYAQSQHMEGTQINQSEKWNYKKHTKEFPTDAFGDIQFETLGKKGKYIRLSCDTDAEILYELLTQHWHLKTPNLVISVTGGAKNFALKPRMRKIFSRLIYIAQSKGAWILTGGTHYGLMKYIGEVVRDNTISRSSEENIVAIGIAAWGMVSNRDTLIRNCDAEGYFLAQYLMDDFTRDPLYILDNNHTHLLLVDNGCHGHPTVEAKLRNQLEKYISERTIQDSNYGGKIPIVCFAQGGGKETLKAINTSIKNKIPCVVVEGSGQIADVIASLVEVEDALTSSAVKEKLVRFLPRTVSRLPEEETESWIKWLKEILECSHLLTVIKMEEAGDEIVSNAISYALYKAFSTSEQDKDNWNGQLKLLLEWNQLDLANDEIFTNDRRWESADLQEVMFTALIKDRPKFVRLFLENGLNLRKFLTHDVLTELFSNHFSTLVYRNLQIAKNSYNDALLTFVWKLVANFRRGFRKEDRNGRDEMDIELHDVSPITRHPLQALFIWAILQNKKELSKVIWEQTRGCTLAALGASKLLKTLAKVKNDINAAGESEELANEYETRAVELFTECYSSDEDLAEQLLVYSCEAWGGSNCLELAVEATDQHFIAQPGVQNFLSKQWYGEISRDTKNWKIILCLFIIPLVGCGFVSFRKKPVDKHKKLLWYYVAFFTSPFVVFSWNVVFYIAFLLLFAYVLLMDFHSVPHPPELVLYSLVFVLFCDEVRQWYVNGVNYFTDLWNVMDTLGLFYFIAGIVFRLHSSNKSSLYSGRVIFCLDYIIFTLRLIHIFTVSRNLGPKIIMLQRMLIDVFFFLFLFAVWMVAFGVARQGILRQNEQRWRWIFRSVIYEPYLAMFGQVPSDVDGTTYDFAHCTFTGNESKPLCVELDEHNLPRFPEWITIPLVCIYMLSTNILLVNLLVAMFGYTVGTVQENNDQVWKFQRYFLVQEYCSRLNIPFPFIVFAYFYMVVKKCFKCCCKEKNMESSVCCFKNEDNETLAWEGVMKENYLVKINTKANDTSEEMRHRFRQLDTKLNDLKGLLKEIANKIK

In data set [3] the target is T2, Transient receptor potential cation channel subfamily M member 8. Kind of data set: Agonist activity at human TRPM8 expressed in HEK293 cells assessed as increase in calcium influx at 100 uM by Fluo-4-AM dye based fluorescence assay relative to calcimycin. In kind it is cell-based. Summed up:
as §1
Target sequence in this assay (Q7Z2W7 whole entry, looked up): as above

For data set [4], the target named is T1, Transient receptor potential cation channel subfamily A member 1. Kind of data set: Agonist activity at human TRPA1 expressed in HEK293 cells assessed as increase in calcium influx at 30 uM by Fluo-4-AM dye based fluorescence assay relative to calcimycin. In kind it is cell-based. In short, it runs like this: as §1
Data set [5] has as its target T2, Transient receptor potential cation channel subfamily M member 8. In words: Antagonist activity at human TRPM8 expressed in HEK293 cells assessed as increase in calcium influx at 100 uM incubated for 10 mins prior to WS5 challenge by Fluo-4-AM dye based fluorescence assay relative to WS5. In kind it is cell-based. More on the design: scale not given: the % may be the effect or the level left. In short, it runs like this: (§2)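 hTRPM8-HEK293 cells loaded with Fluo-4AM (2 µM, 45 min). Test compound pre-incubated 10 min before WS5 standard agonist. FlexStation fluorescence at 485/538 nm. ΔRFU given as % of WS5 response after DMSO vehicle subtraction. N = 3. IC50 from dose-response curves.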
Target sequence in this assay (Q7Z2W7 whole entry, looked up): as above

The test system of data set [6] is Transient receptor potential cation channel subfamily A member 1 (Homo sapiens), O75762 [F909A]. Kind of data set: Agonist activity at human TRPA1 Phe909Ala mutant expressed in HEK293 cells assessed as Ca2+ influx at 30 uM by fluorescence assay. In kind it is cell-based. In short, it runs like this: (§3)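 HEK293 cells stably expressing hTRPA1 point mutants (C621A, F909A or F944A), single-cell cloned under G418 selection. Cells plated on poly-D-lysine for 48 h, loaded with Fluo-4AM 2 µM for 45 min at room temperature. FlexStation read (ex 485/em 538 nm): 20 s baseline, compound added, calcimycin added at 180 s. Response expressed as % calcimycin from ΔRFU, vehicle-subtracted, and compared with wild-type hTRPA1 cells.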
Chain of Transient receptor potential cation channel subfamily A member 1 (Homo sapiens), O75762 [F909A] (O75762 whole entry F909A): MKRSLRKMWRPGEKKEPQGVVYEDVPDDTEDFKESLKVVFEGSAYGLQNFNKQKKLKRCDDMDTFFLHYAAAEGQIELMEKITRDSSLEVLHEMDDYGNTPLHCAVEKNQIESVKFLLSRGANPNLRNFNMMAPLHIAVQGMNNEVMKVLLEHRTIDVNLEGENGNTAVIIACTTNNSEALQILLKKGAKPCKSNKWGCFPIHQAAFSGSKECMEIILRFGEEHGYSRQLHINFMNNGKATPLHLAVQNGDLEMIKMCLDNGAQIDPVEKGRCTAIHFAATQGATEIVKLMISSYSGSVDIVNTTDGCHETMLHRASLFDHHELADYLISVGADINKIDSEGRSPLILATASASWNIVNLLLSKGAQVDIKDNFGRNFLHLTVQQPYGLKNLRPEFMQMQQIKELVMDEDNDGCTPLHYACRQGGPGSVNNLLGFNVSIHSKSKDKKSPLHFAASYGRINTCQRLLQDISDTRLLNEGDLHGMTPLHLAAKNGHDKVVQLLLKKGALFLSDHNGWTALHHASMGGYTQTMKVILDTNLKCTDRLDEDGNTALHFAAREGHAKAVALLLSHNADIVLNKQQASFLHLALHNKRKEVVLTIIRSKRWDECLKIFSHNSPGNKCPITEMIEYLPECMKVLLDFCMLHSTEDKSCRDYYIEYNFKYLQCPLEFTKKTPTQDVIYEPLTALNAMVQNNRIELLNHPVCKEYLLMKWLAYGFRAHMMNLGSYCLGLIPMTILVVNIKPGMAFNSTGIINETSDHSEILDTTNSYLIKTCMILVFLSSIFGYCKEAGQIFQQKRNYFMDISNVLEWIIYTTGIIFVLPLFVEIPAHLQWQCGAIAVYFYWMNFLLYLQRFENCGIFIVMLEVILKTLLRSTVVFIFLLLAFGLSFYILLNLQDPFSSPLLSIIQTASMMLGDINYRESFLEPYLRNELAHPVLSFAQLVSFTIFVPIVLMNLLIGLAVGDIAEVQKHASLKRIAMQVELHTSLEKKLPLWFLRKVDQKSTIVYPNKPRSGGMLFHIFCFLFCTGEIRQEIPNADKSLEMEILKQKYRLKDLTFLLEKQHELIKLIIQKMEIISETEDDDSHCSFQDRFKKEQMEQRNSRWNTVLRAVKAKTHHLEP

Data set [7] has as its target T1, Transient receptor potential cation channel subfamily A member 1. Kind of data set: Agonist activity at human TRPA1 expressed in HEK293 cells assessed as increase in calcium influx by Fluo-4-AM dye based fluorescence assay. In kind it is cell-based. As to conditions: for EC50: read-out: EC50. In short, it runs like this: as §1
Data set [8] is described as follows: Dissociation constant, pKa of the compound at pH 7.4. In kind it is physicochemical.
For data set [9], the system named is Transient receptor potential cation channel subfamily A member 1 (Homo sapiens), O75762 [F944A]. Kind of data set: Agonist activity at human TRPA1 Phe944Ala mutant expressed in HEK293 cells assessed as Ca2+ influx at 30 uM by fluorescence assay. The format is cell-based. Summed up: as §3
Chain of Transient receptor potential cation channel subfamily A member 1 (Homo sapiens), O75762 [F944A] (O75762 whole entry F944A): as the sequence (O75762 whole entry F909A) above, with A909F, F944A counted along it
Data set [10] has as its target T1, Transient receptor potential cation channel subfamily A member 1. Kind of data set: Agonist activity at human TRPA1 expressed in HEK293 cells assessed as increase in calcium influx at 3 uM by Fluo-4-AM dye based fluorescence assay relative to calcimycin. In kind it is cell-based. Summed up: as §1
In data set [11] the target is T2, Transient receptor potential cation channel subfamily M member 8. Kind of data set: Antagonist activity at human TRPM8 expressed in HEK293 cells assessed as increase in calcium influx at 3 uM incubated for 10 mins prior to WS5 challenge by Fluo-4-AM dye based fluorescence assay relative to WS5. The format is cell-based. Also noted: scale not given: the % may be the effect or the level left. In short, it runs like this:
as §2
Target sequence in this assay (Q7Z2W7 whole entry, looked up): as the sequence (Q7Z2W7 whole entry, looked up) above

The target of data set [12] is T1, Transient receptor potential cation channel subfamily A member 1. Kind of data set: Antagonist activity at human TRPA1 expressed in HEK293 cells assessed as inhibition of CA-induced increase in calcium influx incubated for 10 mins prior to CA addition by Fluo-4-AM dye based fluorescence assayy. The format is cell-based.
The subject of data set [13] is Transient receptor potential cation channel subfamily A member 1 (Homo sapiens), O75762 [F909A]. In words: Agonist activity at human TRPA1 Phe909Ala mutant expressed in HEK293 cells assessed as Ca2+ influx at 10 uM by fluorescence assay. In kind it is cell-based. In short, it runs like this: as §3
Data set [14] has as its target T2, Transient receptor potential cation channel subfamily M member 8. In words: Antagonist activity at human TRPM8 expressed in HEK293 cells assessed as inhibition in WS5-induced increase in calcium influx incubated for 10 mins prior to WS5 challenge by Fluo-4-AM dye based fluorescence assay. In kind it is cell-based. Summed up:
as §2
Target sequence in this assay (Q7Z2W7 whole entry): as the sequence (Q7Z2W7 whole entry, looked up) above

T1 sequence (O75762 whole entry): as the sequence (O75762 whole entry F909A) above, with A909F counted along it

`Cc1ccc(/C=C/C(=O)Nc2ccccc2C(=O)O)cc1`: the Activity in data set [1] was found to be 40%; in [4], 30%; in data set [5], 48%. Moreover, the result in data set [2], in data set [3] and in [9] was inactive. In addition, the result in [6] was Active. Further, the EC50 (in general, the concentration at which the effect is half-maximal) in data set [7] is 149 µM. In addition, in data set [8], the pKa – broadly, the pH at which an ionisable group is half protonated – was 3.5.
On to `COC(=O)c1ccccc1NC(=O)/C=C/c1ccc(C)cc1`, for which the Activity was 28% in [10] and 88% in data set [11]. For the same compound, the pKa in [8] turned out to be 13.9.
In the case of `COC(=O)c1ccccc1NC(=O)/C=C/c1ccc(N(C)C)cc1`, the values for the Activity in data set [10] and in data set [11] were 27% and 86%, respectively. This compound registered a pKa in data set [8] of 4.8.
`COC(=O)c1ccccc1NC(=O)/C=C/c1ccc(C(F)(F)F)cc1`: the values for the Activity in [10] and in [11] were 29% and 81%, respectively. This compound had a pKa in data set [8] of 13.7.
`COC(=O)c1ccccc1NC(=O)/C=C/c1ccc(OC(C)=O)c(OC(C)=O)c1`: the Activity in [10] worked out at 12%; in [11], 102%. In data set [8], this compound yielded a pKa of 13.6.
Regarding `O=C(O)[C@@H]1CCCN1C(=O)/C=C/c1ccccc1`, the Activity is 79% in [1], 5% in data set [4] and 65% in data set [5]. The result in data set [2] and in data set [3] was inactive. In addition, in [8], the pKa was 3.2.
With `O=C(/C=C/c1ccccc1)Nc1ccccc1C(=O)O`, the Activity in data set [1] stood at 42%; in data set [4] it was 24%; in data set [5], 48%. Besides, the result in data set [2] and in [3] was inactive. The compound further came in with a pKa in [8] of 3.5.
Consider `O=C(/C=C/c1ccc(O)c(O)c1)Nc1ccccc1C(=O)O`, for which the outcome in [3] was inactive. Further, in data set [8], the pKa was determined as 3.5.
For the compound `COC(=O)c1ccccc1NC(=O)/C=C/c1ccc(Br)cc1`, the Activity in data set [10] was 41%; in data set [11] it was 79%. In [8], the pKa is 13.8.
In the case of `COc1ccc(/C=C/C(=O)Nc2ccccc2C(=O)O)cc1OC`, the Activity in data set [1] was found to be 56%; in [4] it was 6%; in [5], 65%. The outcome in data set [2] and in [3] was inactive. Moreover, in data set [12], the half-inhibitory concentration (IC50) – broadly, the concentration at which inhibition is half-maximal – was determined as 126 µM. Besides, in data set [8], the pKa was determined as 3.5.
Regarding `COc1ccc(/C=C/C(=O)Nc2ccccc2C(=O)O)cc1`, the Activity amounted to 19% in [1], 27% in data set [4] and 68% in data set [5]. The outcome in [2], in data set [3] and in data set [9] was inactive. Further, the result in data set [6] was Active. In addition, the half-maximal effective concentration (EC50) in data set [7] amounted to 49 µM. Also, the half-maximal inhibitory concentration (IC50) in [12] turned out to be 12 µM. The compound also showed a pKa in data set [8] of 3.5.
Turning to `CC(=C\c1ccc(Cl)cc1)/C(C)=N/O` [AP18 5], the IC50 in data set [12] stood at 4 µM.
As to `CN(C)c1ccc(/C=C/C(=O)Nc2ccccc2C(=O)O)cc1`, the result in data set [3] was inactive. In data set [8], this compound registered a pKa of 3.5.
Take `COC(=O)c1ccccc1NC(=O)/C=C/c1ccccc1Cl`: the Activity was 29% in data set [10] and 53% in [11]. Also, the pKa in data set [8] stood at 13.7.
Taken in the same sequence, the figures for `COC(=O)c1ccccc1NC(=O)/C=C/c1ccc(F)cc1` were 34%, 85% and 13.9.
Consider `COc1ccc(CCC(=O)Nc2ccccc2C(=O)O)cc1`, for which the Activity in data set [1] was 74%; in [4] it was 6%; in data set [5], 57%. The outcome in data set [2] and in data set [3] was inactive. The compound further registered a pKa in data set [8] of 3.5.
On to `COc1cccc(NC(=O)/C=C/c2ccc(Cl)cc2)c1`, for which, in data set [7], the pEC50 entry is “inactive”.
As to `O=C(Nc1ccccc1C(=O)O)/C(=C/c1ccccc1)c1ccccc1`, the Activity in data set [1] is 22%; in [2], 14%; in [3] it was 34%; in data set [4] it was 66%. For the same compound, the outcome in data set [13] was Active. For the same compound, the half-maximal effective concentration (EC50) in data set [7] was determined as 11 µM. This compound had a pKa in data set [8] of 3.4.
In the case of `COC(=O)c1ccccc1NC(=O)/C=C/c1ccc(OC(C)=O)cc1`, the Activity is 10% in data set [10] and 84% in [11]. Also, the pKa in data set [8] was determined as 13.8.
On to `O=C(/C=C/c1ccc([N+](=O)[O-])cc1)Nc1ccccc1C(=O)O`, for which the results for the Activity in data set [1], in data set [4] and in data set [5] were 33%, 25% and 39%, respectively. In addition, the result in [2] and in [3] was inactive. The EC50 in data set [7] stood at 219 µM. Also, the pKa in [8] amounted to 3.4.
Turning to `O=C(CCc1ccccc1)Nc1ccccc1C(=O)O`, the Activity stood at 81% in data set [1], 10% in data set [4] and 48% in [5]. Also, the outcome in data set [2] and in data set [3] was inactive. Besides, the pKa in data set [8] amounted to 3.5.
Turning to `COc1ccccc1/C=C/C(=O)Nc1ccccc1C(=O)O`, the results for the Activity in [1], in data set [4] and in [5] were 14%, 33% and 32%, respectively. In addition, the outcome in [2] and in [3] was inactive. Further, the half-maximal effective concentration (EC50) in data set [7] turned out to be 75 µM. Further, the results for the IC50 in data set [14] and in data set [12] were 41 µM and 51 µM, respectively. The pKa in data set [8] came out at 3.4.
In the case of `Cc1ccc(C(C)C)cc1O` [CARVACROL], the result in data set [6] and in data set [9] was inactive. Further, the half-maximal effective concentration (EC50) in [7] was 17 µM.
On to `COC(=O)c1ccccc1NC(=O)/C=C/c1ccc([N+](=O)[O-])cc1`, for which, in data set [8], the pKa is 13.6.
As for `COC(=O)c1ccccc1NC(=O)/C=C/c1ccc(Cl)cc1`, the results for the Activity in data set [10] and in data set [11] were 45% and 70%, respectively. The compound also yielded a pKa in data set [8] of 13.8.
Regarding `C/C(=C\c1ccccc1)C(=O)Nc1ccccc1C(=O)O`, the results for the Activity in data set [1], in data set [4] and in data set [5] were 29%, 33% and 28%, respectively. Also, the result in data set [2], in data set [3] and in data set [9] was inactive. In [6], the result was Active. Besides, the EC50 in data set [7] worked out at 133 µM. Further, the 50% inhibitory concentration (IC50) in data set [14] was 27 µM. In data set [8], this compound showed a pKa of 3.5.
`O=C(O)C1CCCCN1C(=O)/C=C/c1ccccc1` (racemic): the Activity in data set [1] was determined as 71%; in data set [4], 7%; in data set [5] it was 72%. The outcome in data set [2] and in data set [3] was inactive. Besides, the pKa in [8] was 3.3.
Regarding `CCOc1cc(/C=C/C(=O)Nc2ccccc2C(=O)O)ccc1O`, the Activity in [1] is 34%; in data set [4] it was 5%; in [5], 73%. Also, the result in data set [2] and in data set [3] was inactive. In addition, the IC50 in data set [12] turned out to be 106 µM. Besides, in data set [8], the pKa came to 3.5.
Regarding `C=CCN=C=S`, the result in data set [13] was Active.
As for `C=CC=O` [ACROLEIN], the result in [6] was Active. Further, the concentration for a half-maximal effect (EC50) in data set [7] was 27 µM. Besides, the result in data set [9] was inactive.
